Experimental data reported in ChEMBL document CHEMBL5030505, “Assessment of NR4A Ligands That Directly Bind and Modulate the Orphan Nuclear Receptor Nurr1” (J Med Chem, 2020).

Target: Nuclear receptor subfamily 4 group A member 2 (Homo sapiens) (UniProt P43354)
Assay: Modulation of full length human Nurr1 expressed in SKNBE(2) cells co-transfected with RXRalpha and luciferase reporter plasmid harboring NurRE response element assessed as increase in luciferase activity incubated for 18 hrs by luciferase reporter-gene assay
Assay type: cell-based
Settings: SKNBE2, filed as modulator
Outline: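 SK-N-BE(2)-C cells were kept in 1:1 EMEM/F12 with 10% FBS at 37°C and 5% CO2. They were cotransfected with full-length Nurr1 (1 μg), full-length RXRα (1 μg) and 3xNBRE- or 3xNurRE-luc reporter (6 μg) for 18 h, replated at 10,000 cells/well for 4 h, and then treated with ligand or vehicle in quadruplicate for 18 h. The readout was luciferase luminescence as fold over vehicle, reported as mean ± s.e.m. (n=4) from 2 independent experiments, one-way ANOVA.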

Chain of Nuclear receptor subfamily 4 group A member 2 (Homo sapiens) (P43354 whole entry): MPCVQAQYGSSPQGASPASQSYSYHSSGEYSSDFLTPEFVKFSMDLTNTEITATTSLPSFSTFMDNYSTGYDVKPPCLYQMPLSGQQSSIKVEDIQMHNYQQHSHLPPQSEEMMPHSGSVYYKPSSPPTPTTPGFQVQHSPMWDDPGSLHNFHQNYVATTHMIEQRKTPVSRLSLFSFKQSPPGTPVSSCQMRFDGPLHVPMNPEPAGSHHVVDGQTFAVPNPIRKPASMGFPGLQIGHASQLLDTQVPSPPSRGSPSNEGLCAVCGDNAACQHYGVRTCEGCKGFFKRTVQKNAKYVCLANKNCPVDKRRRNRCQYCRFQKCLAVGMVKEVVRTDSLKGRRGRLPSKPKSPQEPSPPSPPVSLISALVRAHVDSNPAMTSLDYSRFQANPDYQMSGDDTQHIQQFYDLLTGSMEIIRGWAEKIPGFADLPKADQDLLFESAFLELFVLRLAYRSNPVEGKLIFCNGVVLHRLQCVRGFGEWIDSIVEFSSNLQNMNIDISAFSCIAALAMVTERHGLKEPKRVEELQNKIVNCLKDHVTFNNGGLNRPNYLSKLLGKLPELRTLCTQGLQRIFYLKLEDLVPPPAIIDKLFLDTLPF

Activity	SMILES
Dose-Dependent Effect	CCN(CC)Cc1cc(Nc2ccnc3cc(Cl)ccc23)ccc1O [AMODIAQUINE]

Target: Nuclear receptor subfamily 4 group A member 2 (Homo sapiens) (UniProt P43354)
Assay: Modulation of full length human Nurr1 expressed in SKNBE(2) cells co-transfected with luciferase reporter plasmid harboring NurRE response element assessed as increase in luciferase activity incubated for 18 hrs by luciferase reporter-gene assay
Assay type: cell-based
Settings: SKNBE2, filed as modulator
Outline: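 Transfection of SK-N-BE(2)-C cells (1:1 EMEM/F12, 10% FBS, 37°C, 5% CO2) used full-length Nurr1 alone (2 μg, no RXRα) with 3xNBRE- or 3xNurRE-luciferase reporter (6 μg) for 18 h. Cells were replated at 10,000/well for 4 h, then exposed to ligand or vehicle in quadruplicate for 18 h. Luminescence was expressed as fold over vehicle, as mean ± s.e.m. (n=4) from 2 independent experiments, one-way ANOVA against vehicle.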

Activity	SMILES
Dose-Dependent Effect	CCN(CC)Cc1cc(Nc2ccnc3cc(Cl)ccc23)ccc1O [AMODIAQUINE]

Target: Nuclear receptor subfamily 4 group A member 2 (Homo sapiens) (UniProt P43354)
Assay: Modulation of full length human Nurr1 expressed in PC12 cells co-transfected with RXRalpha and luciferase reporter plasmid harboring NurRE response element assessed as increase in luciferase activity incubated for 18 hrs by luciferase reporter-gene assay
Assay type: cell-based
Settings: PC-12, filed as modulator
Outline: (§1)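 PC12 cells were grown at 37°C and 5% CO2 in […] medium with 15% horse serum and 2.5% FBS. They were transfected with full-length Nurr1 (1 μg) plus full-length RXRα (1 μg) and 3xNBRE- or 3xNurRE-luciferase reporter (6 μg) for 18 h, then replated at 10,000 cells/well for 4 h. Ligand or vehicle (water, ethanol or DMSO) was added in quadruplicate for 18 h. Luminescence was read as fold change over vehicle. Results are mean ± s.e.m., n=4, from 2 independent experiments, analysed by one-way ANOVA against vehicle.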

Activity	SMILES
Dose-Dependent Effect	CCN(CC)Cc1cc(Nc2ccnc3cc(Cl)ccc23)ccc1O [AMODIAQUINE]

Target: Nuclear receptor subfamily 4 group A member 2 (Homo sapiens) (UniProt P43354)
Assay: Modulation of full length human Nurr1 expressed in PC12 cells co-transfected with luciferase reporter plasmid harboring NurRE response element assessed as increase in luciferase activity incubated for 18 hrs by luciferase reporter-gene assay
Assay type: cell-based
Settings: PC-12, filed as modulator
Outline: (§2)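 Here PC12 cells (FK-12 medium, 15% horse serum, 2.5% FBS, 37°C, 5% CO2) received full-length Nurr1 (2 μg) without RXRα, plus 3xNBRE- or 3xNurRE-luciferase reporter (6 μg), for 18 h. Cells were replated at 10,000/well for 4 h, then treated with ligand or vehicle in quadruplicate for 18 h. Luciferase luminescence was normalized to vehicle-treated cells. Results are mean ± s.e.m. (n=4) from 2 independent experiments, with one-way ANOVA against vehicle.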

Activity	SMILES
Dose-Dependent Effect	CCN(CC)Cc1cc(Nc2ccnc3cc(Cl)ccc23)ccc1O [AMODIAQUINE]

Target: Nuclear receptor subfamily 4 group A member 2 (Homo sapiens) (UniProt P43354)
Assay: Modulation of full length human Nurr1 expressed in PC12 cells co-transfected with RXRalpha and luciferase reporter plasmid harboring NBRE response element assessed as increase in luciferase activity incubated for 18 hrs by luciferase reporter-gene assay
Assay type: cell-based
Settings: PC-12, filed as modulator
Outline: as §1

Activity	SMILES
Dose-Dependent Effect	CCN(CC)Cc1cc(Nc2ccnc3cc(Cl)ccc23)ccc1O [AMODIAQUINE]

Target: Nuclear receptor subfamily 4 group A member 2 (Homo sapiens) (UniProt P43354)
Assay: Modulation of full length human Nurr1 expressed in PC12 cells co-transfected with luciferase reporter plasmid harboring NBRE response element assessed as increase in luciferase activity incubated for 18 hrs by luciferase reporter-gene assay
Assay type: cell-based
Settings: PC-12, filed as modulator
Outline: as §2

Activity	SMILES
Dose-Dependent Effect	CCN(CC)Cc1cc(Nc2ccnc3cc(Cl)ccc23)ccc1O [AMODIAQUINE]

Target: Nuclear receptor subfamily 4 group A member 2 (Homo sapiens) (UniProt P43354)
Assay: Modulation of full length human Nurr1 expressed in HEK293T cells co-transfected with RXRalpha and luciferase reporter plasmid harboring NBRE response element assessed as increase in luciferase activity incubated for 18 hrs by luciferase reporter-gene assay
Assay type: cell-based
Settings: filed as modulator
Outline: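 Full-length Nurr1 plasmid, alone (2 μg) or 1 μg plus full-length RXRα (1 μg), cotransfected with 3xNBRE- or 3xNurRE-luciferase reporter (6 μg) using Lipofectamine 2000, 18 h. Cells replated at 10,000/well for 4 h. Four ligand concentrations, or vehicle (water, ethanol or DMSO), added in quadruplicate for 18 h. Luciferase read. Fold change vs vehicle, mean ± s.e.m., one-way ANOVA vs vehicle.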

Activity	SMILES
Dose-Dependent Effect	CCN(CC)Cc1cc(Nc2ccnc3cc(Cl)ccc23)ccc1O [AMODIAQUINE]

Target: Nuclear receptor subfamily 4immunitygroup A member 1 (Homo sapiens) (UniProt P22736)
Sequence (P22736 whole entry): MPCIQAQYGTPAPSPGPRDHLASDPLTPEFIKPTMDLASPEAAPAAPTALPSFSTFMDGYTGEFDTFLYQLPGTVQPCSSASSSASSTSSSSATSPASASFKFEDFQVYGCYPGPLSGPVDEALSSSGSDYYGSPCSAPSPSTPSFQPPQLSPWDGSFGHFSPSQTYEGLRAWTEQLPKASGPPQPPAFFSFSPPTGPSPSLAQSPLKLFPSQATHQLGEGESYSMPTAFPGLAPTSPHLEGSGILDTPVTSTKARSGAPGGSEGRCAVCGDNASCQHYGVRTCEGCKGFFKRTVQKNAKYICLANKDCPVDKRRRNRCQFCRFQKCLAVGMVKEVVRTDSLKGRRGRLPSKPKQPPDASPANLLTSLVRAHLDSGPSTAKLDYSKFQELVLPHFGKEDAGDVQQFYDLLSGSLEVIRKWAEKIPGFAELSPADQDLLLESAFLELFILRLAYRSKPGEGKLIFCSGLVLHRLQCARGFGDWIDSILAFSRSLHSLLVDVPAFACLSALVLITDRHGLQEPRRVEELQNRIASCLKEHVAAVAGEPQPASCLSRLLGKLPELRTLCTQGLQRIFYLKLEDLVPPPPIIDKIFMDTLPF
Assay: Modulation of full length human Nur77 expressed in SK-N-BE(2) cells co-transfected with luciferase reporter plasmid harboring NBRE response element assessed as increase in luciferase activity incubated for 18 by luciferase reporter gene assay
Assay type: cell-based
Settings: SKNBE2, filed as modulator, time 18.0 hrs
Outline: (§3)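 Cells seeded at 1.5 million per 10-cm dish. Next day they were transfected (Lipofectamine 2000) with full-length Nur77 or NOR-1 expression plasmid, either alone (2 μg) or 1 μg plus full-length RXRα (1 μg), and 3xNBRE- or 3xNurRE-luciferase reporter (6 μg), 18 h. Cells replated at 10,000/well, 4 h, then ligand dose response added in quadruplicate for 18 h. Luciferase luminescence read.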

Activity	SMILES
Dose-Dependent Effect	CCN(CC)Cc1cc(Nc2ccnc3cc(Cl)ccc23)ccc1O [AMODIAQUINE]

Target: Nuclear receptor subfamily 4 group A member 3 (Homo sapiens) (UniProt Q92570)
Sequence (Q92570 whole entry): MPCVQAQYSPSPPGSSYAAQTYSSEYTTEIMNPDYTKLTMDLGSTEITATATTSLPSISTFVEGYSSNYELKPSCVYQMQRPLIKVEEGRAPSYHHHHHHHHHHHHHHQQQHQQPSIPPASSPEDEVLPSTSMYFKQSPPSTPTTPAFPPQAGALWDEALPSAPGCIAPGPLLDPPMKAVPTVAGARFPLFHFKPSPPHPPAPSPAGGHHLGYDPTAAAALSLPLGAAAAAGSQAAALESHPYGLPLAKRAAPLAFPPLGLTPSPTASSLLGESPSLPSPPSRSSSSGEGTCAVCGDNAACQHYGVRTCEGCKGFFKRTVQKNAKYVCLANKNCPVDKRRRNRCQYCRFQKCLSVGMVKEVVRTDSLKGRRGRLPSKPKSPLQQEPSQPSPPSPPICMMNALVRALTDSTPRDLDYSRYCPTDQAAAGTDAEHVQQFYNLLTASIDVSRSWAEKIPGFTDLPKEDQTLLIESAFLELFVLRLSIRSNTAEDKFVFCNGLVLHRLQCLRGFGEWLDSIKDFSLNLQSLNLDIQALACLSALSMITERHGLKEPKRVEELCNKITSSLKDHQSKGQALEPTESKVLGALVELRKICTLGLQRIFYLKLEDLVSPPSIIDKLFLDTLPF
Assay: Modulation of full length human NOR1 expressed in SK-N-BE(2) cells co-transfected with luciferase reporter plasmid harboring NurRE response element assessed as increase in luciferase activity incubated for 18 by luciferase reporter gene assay
Assay type: cell-based
Settings: SKNBE2, filed as modulator, time 18.0 hrs
Outline: as §3

Activity	SMILES
Dose-Dependent Effect	CCN(CC)Cc1cc(Nc2ccnc3cc(Cl)ccc23)ccc1O [AMODIAQUINE]

Target: Nuclear receptor subfamily 4immunitygroup A member 1 (Homo sapiens) (UniProt P22736)
Assay: Modulation of full length human Nur77 expressed in HEK293 cells co-transfected with RXRalpha and luciferase reporter plasmid harboring NBRE response element assessed as increase in luciferase activity incubated for 18 hrs by luciferase reporter gene assay
Assay type: cell-based
Settings: filed as modulator
Outline: as §3

Activity	SMILES
Dose-Dependent Effect	CCN(CC)Cc1cc(Nc2ccnc3cc(Cl)ccc23)ccc1O [AMODIAQUINE]

Target: Nuclear receptor subfamily 4 group A member 3 (Homo sapiens) (UniProt Q92570)
Assay: Modulation of full length human NOR1 expressed in HEK293 cells co-transfected with luciferase reporter plasmid harboring NurRE response element assessed as increase in luciferase activity incubated for 18 hrs by luciferase reporter gene assay
Assay type: cell-based
Settings: filed as modulator
Outline: (§4)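 Full-length NOR-1 plasmid was transfected via Lipofectamine 2000, either alone (2 μg) or at 1 μg with full-length RXRα (1 μg). It was paired with a 3xNBRE or 3xNurRE luciferase reporter (6 μg), 8 μg total DNA, for 18 h. Cells were replated at 10,000/well for 4 h, then given a full ligand dose response or vehicle in quadruplicate for 18 h. Luciferase was read; no EC50/IC50 was fitted.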

Activity	SMILES
Dose-Dependent Effect	CCN(CC)Cc1cc(Nc2ccnc3cc(Cl)ccc23)ccc1O [AMODIAQUINE]

Target: Nuclear receptor subfamily 4 group A member 3 (Homo sapiens) (UniProt Q92570)
Assay: Modulation of full length human NOR1 expressed in HEK293T cells co-transfected with RXRalpha luciferase reporter plasmid harboring NBRE response element assessed as increase in luciferase activity incubated for 18 hrs by luciferase reporter gene assay
Assay type: cell-based
Settings: filed as modulator
Outline: as §4

Activity	SMILES
Dose-Dependent Effect	CCN(CC)Cc1cc(Nc2ccnc3cc(Cl)ccc23)ccc1O [AMODIAQUINE]

Target: Nuclear receptor subfamily 4 group A member 3 (Homo sapiens) (UniProt Q92570)
Assay: Modulation of full length human NOR1 expressed in SK-N-BE(2) cells co-transfected with luciferase reporter plasmid harboring NBRE response element assessed as increase in luciferase activity incubated for 18 by luciferase reporter gene assay
Assay type: cell-based
Settings: SKNBE2, filed as modulator, time 18.0 hrs
Outline: as §3

Activity	SMILES
Dose-Dependent Effect	CCN(CC)Cc1cc(Nc2ccnc3cc(Cl)ccc23)ccc1O [AMODIAQUINE]

Target: Nuclear receptor subfamily 4immunitygroup A member 1 (Homo sapiens) (UniProt P22736)
Assay: Modulation of full length human Nur77 expressed in PC12 cells co-transfected with luciferase reporter plasmid harboring NBRE response element assessed as increase in luciferase activity incubated for 18 by luciferase reporter gene assay
Assay type: cell-based
Settings: PC-12, filed as modulator, time 18.0 hrs
Outline: as §3

Activity	SMILES
Dose-Dependent Effect	CCN(CC)Cc1cc(Nc2ccnc3cc(Cl)ccc23)ccc1O [AMODIAQUINE]

Target: Nuclear receptor subfamily 4 group A member 3 (Homo sapiens) (UniProt Q92570)
Assay: Modulation of full length human NOR1 expressed in PC12 cells co-transfected with luciferase reporter plasmid harboring NurRE response element assessed as increase in luciferase activity incubated for 18 by luciferase reporter gene assay
Assay type: cell-based
Settings: PC-12, filed as modulator, time 18.0 hrs
Outline: as §4

Activity	SMILES
Dose-Dependent Effect	CCN(CC)Cc1cc(Nc2ccnc3cc(Cl)ccc23)ccc1O [AMODIAQUINE]
